Screening data (PubChem)
Only some compounds are listed: those with a hit (about 2.2% of all), similar ones and a draw of the others.
GLD-1 RNA inh – GLD-1-TGE RNA interaction inhibition (C. elegans); AID 2280; Q17339; purified GLD-1 + fluorescein TGE RNA, fluorescence polarization; actives 0.44% (n = 320,000); inhibition, % at 5.96 µM;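 active means percent inhibition above a per-plate cutoff, the plate mean of test compounds plus 3 SD, cut at about 30% in these data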;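 further: 0% = DMSO wells with GLD-1 and probe and 100% = wells lacking GLD-1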
IMP-1 inhibitor – blocks Pseudomonas aeruginosa IMP-1 metallo-beta-lactamase | purified IMP-1, nitrocefin hydrolysis, epi-absorbance fluorescence | inhibition, % at 5.6 µM | actives 0.45% (n = 290,000);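 active means inhibition above the mean plus 3 SD of all compounds in the same screening run, cut at about 4.5% in these data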;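 further: 0% = IMP-1 with DMSO and 100% = DMSO wells lacking enzyme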
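System: purified IMP-1; amount: IMP-1 0.2 nM before substrate addition; compound: single dose, 5.6 µM; times: 25 °C, 15 min preincubation, 25 min reaction; signal: Epi-absorbance via hydrolysed-nitrocefin quenching of white-plate fluorescence, 480/530 nm, EDTA stop; benchmarks: DMSO with and without IMP-1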
VIM-2 inh – blocks Pseudomonas aeruginosa VIM-2 metallo-beta-lactamase | purified VIM-2, nitrocefin hydrolysis, epi-absorbance fluorescence | inhibition, % at 5.6 µM | actives 0.89% (n = 290,000);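 active means inhibition above the mean of all tested compounds plus 3 SD, cutoff set per screening run, cut at about 7.5% in these data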;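 further: red hydrolysis product quenches plate fluorescence so inhibitors raise well fluorescence; 0% = enzyme with DMSO and 100% = DMSO without enzyme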
MEX-5 binding – C. elegans MEX-5 TCR-2 RNA binding activity; activity score (negative = inhibition of binding), % at 10 µM; MEX-5/FITC-TCR2 RNA binding, fluorescence polarization; hits give low values; actives 0.38% (n = 300,000);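 active means inhibition past about -25% in most replicates, and total fluorescence under double the plate's negative control median, limit read from the data; inconclusive means replicates evenly split on the limit, or fluorescence at least double controls; inactive means too little inhibition in most replicates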;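 further: 0% = DMSO and -100% = 5 µM competing unlabeled TCR2 RNA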
BCLXL inh – blocks human Bcl-xL binding to Bim BH3 peptide; AID 2129; GST-Bcl-xL / FITC-Bim BH3 peptide fluorescence polarization; inhibition, % at 10.9 µM; actives 0.7% (n = 320,000);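 active means inhibition above the mean of all tested compounds plus 3 SD, cutoff set per campaign, cut at about 30% in these data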;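 further: 0% = DMSO wells and 100% = unlabeled Bim-BH3 peptide competitor; inhibitors lower millipolarization by displacing the labeled peptide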
Target sequence (Q07817 whole entry, looked up): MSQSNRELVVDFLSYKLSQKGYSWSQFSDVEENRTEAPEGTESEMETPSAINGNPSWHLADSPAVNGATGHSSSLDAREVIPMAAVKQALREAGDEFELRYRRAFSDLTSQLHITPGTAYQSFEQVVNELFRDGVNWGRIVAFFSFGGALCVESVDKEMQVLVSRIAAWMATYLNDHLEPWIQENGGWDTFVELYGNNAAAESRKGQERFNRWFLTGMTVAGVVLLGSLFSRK
EBV gp42 inh – inhibitors of Epstein-Barr virus glycoprotein 42; Q1HVG2; Fluorescence polarization binding assay, mP read-out; inhibition, % (tested at 21.74 µM); actives 0.42% (n = 220,000); AID 1085; in the data active means inhibition above about 50%
Target sequence (Q1HVG2 whole entry, looked up): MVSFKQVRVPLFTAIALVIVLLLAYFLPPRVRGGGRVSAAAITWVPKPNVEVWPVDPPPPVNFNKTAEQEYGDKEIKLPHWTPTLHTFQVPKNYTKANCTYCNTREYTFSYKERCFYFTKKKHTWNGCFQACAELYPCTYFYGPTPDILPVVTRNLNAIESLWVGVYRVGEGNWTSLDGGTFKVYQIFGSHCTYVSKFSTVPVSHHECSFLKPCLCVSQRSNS
Numbers without * were called inactive; ? = inconclusive; nt = not tested or not shown; + = active, no number.

SMILES	GLD-1 RNA inh	IMP-1 inhibitor	VIM-2 inh	MEX-5 binding	BCLXL inh	EBV gp42 inh
Brc1ccccc1C1=Nn2c(nnc2-c2ccccc2)SC1	2.6	-4.7	-1.3	-1.8	0.1	-24.9
Oc1ccc(C2C[C@H]3CC[C@@H]2C3)cc1O (stereo partly drawn)	3.5	-1.3	-3.1	-65.1*	12.2	nt
CCCn1c(-c2ccc(F)cc2)n[nH]c1=S	2.1	-4.0	10.1*	-1.2	-2.5	8.9
COc1ccc(NC(=O)NCc2ccncc2)c(OC)c1	0.8	-3.0	-0.1	0.2	1.3	-20.7
O=c1[nH]c(SCc2nc3ccccc3c(=O)n2-c2ccccc2)nc2ccccc12	4.3	0.7	1.6	-2.9	3.6	-14.2
O=S1(=O)N=C(c2ccccc2)c2ccccc21	1.7	nt	nt	nt	1.0	nt
C[C@@H]1CN([C@H](C)CO)C(=O)c2cc(NC(=O)Cc3cn(C)c4ccccc34)ccc2O[C@H]1CN(C)S(=O)(=O)c1ccc(F)cc1	-3.9	nt	nt	nt	nt	nt
NC(=O)c1sc(=S)n(-c2ccc(Br)cc2)c1N	2.0	-4.0	-1.2	0.6	2.7	-6.2
CCN1/C(=C/c2ccc3cc(C)ccc3[n+]2CC)Sc2cc(C)ccc21	nt	-2.2	-2.9	nt	nt	-72.9
CCCN1CC=C2C(C#N)=C(N)C(C#N)(C#N)C(c3cccc(OC)c3OC)C2C1 (stereo not drawn)	103.7*	-0.8	-0.5	-67.1*	128.8*	74.6*
CSCC(C)N1CCC(Oc2cccc(C(=O)NCc3ccccn3)c2)CC1 (stereo not drawn)	15.8	-3.6	-2.8	-29.3*	47.9*	nt
CSc1nc(NCCCO)c2c3c(sc2n1)CN(C)CC3	3.2	-0.5	9.4*	-4.2	4.7	29.5
CC(=O)C1=C(C)NC(SCC(=O)c2ccc(F)cc2)=C(C#N)C1c1ccco1 (stereo not drawn)	-4.8	-2.6	-1.9	4.1	2.6	-25.5
Cn1c2ccccc2c(=O)c2ccc(C#Cc3ccccn3)cc21	11.6	1.4	10.3*	-6.5	6.7	nt
Cc1cccc(CSc2nc3c(c(-c4cccs4)c2C#N)CN(C)CC3)c1	-1.4	2.0	-0.4	-2.7	33.5*	-7.3
COc1cc(C(F)(F)F)nc2ccc(C#CCOC(=O)Nc3ccccc3)cc12	2.6	-1.2	1.7	-1.5	35.5*	-1.5
COC1CCCN(Cc2c(C(=O)N3CCN(C4CCCCC4)CC3)nc3ccccn23)C1 (stereo not drawn)	34.9*	-1.7	-2.7	-12.8	61.4*	nt
CC1CCCCN1C(=O)Cn1nnc(-c2cccnc2)n1 (stereo not drawn)	73.8*	-0.4	0.0	-15.7	84.7*	46.5
N#Cc1nc(-c2ccc(OCc3ccc(Cl)cc3)cc2)oc1NCCCn1ccnc1	-4.5	-4.4	-5.3	-0.4	8.4	-3.2
CC(=O)Nc1ccc(NC2=CC(=O)c3ccccc3C2=O)cc1	1.2	-4.5	-2.4	-0.7	10.8	nt
CCOC(=O)CN1C=C(c2ccc3ccccc3n2)C(C[N+](=O)[O-])c2ccccc21 (stereo not drawn)	-74.2	-3.3	-0.1	-10.6	101.4*	14.7
CCOC(=O)N1CCN(C(=O)CNC(=O)c2ccc(Br)o2)CC1	nt	-2.0	-1.2	0.5	nt	nt
CCN1C(=O)[C@H]2[C@@H](c3ccc(OC)cc3)N3C(=O)CN(CCOC)C(=O)[C@@]3(C)[C@H]2C1=O	-4.0	-3.1	-3.3	1.9	0.4	nt
CCc1n[nH]c(=S)n1/N=C/c1cc(OC)cc([N+](=O)[O-])c1O	4.1	4.6*	-0.8	-6.9	4.8	-7.1
Cc1ccc2[nH]c(=O)c(CN(CCO)Cc3nnnn3CCc3ccccc3)cc2c1	-0.6	0.7	0.6	-32.0*	5.7	3.1
SMILES	GLD-1 RNA inh	IMP-1 inhibitor	VIM-2 inh	MEX-5 binding	BCLXL inh	EBV gp42 inh
O=C(Nc1ccc(Cl)c(C(F)(F)F)c1)C1CCCN(S(=O)(=O)c2cnc[nH]2)C1 (stereo not drawn)	-1.0	6.6*	-1.6	-0.6	6.8	nt
COc1cccc(OC)c1OCc1cc(C2C3CCCC=C3C(C#N)=C(N)C2(C#N)C#N)c(C)cc1C (stereo not drawn)	20.5	0.1	0.6	6.2	11.3	-24.0
c1nnc2c3c4c(sc3ncn12)CCCC4	nt	-3.2	-3.4	0.2	nt	-29.9
O=C(CC(=O)c1c(F)cccc1Cl)c1ccccc1O	-9.9	-0.4	-0.8	-1.9	6.7	nt
O=C(OCCN1CCOCC1)c1ccccc1	-1.2	1.8	0.9	-0.7	2.1	nt
CNC(=S)NN(c1ccccc1)c1ccccc1	2.3	-3.5	-1.3	1.6	5.5	83.6*
CC(C)c1nnc(NC(=O)c2cccs2)s1	-9.5	-4.8	-2.5	1.4	-3.0	3.4
O=C(c1ccc(F)cc1)C1CCN(Cc2ccc(F)cc2)CC1	-5.5	-0.2	0.2	2.4	2.6	nt
CC#CC(=O)N1CCC(Oc2cccc(C(=O)NCc3ccccn3)c2)CC1	1.5	-2.5	-3.9	-0.5	-6.5	nt
O=C(CC(CC(=O)c1ccc(Cl)cc1)c1ccccc1C(=O)O)c1ccc(Cl)cc1	1.1	-3.5	11.6*	2.9	3.1	nt
COc1ccccc1NC(=O)C1=C(C)NC(SCC(=O)c2ccc(C)cc2)=C(C#N)C1c1ccco1 (stereo not drawn)	nt	4.5*	-2.8	nt	nt	-56.7
CCOc1ccc(Nc2cc(C)nc3nc(C)nn23)cc1	6.3	1.2	8.4*	-0.9	6.0	-11.0
COc1nc(N/N=C/c2ccc(-c3cccc([N+](=O)[O-])c3)o2)nc(N2CCOCC2)n1	nt	-5.0	-1.9	-0.7	nt	91.5*
COc1ccc(-c2cn3nc4c(nc3n2)CCCC4)cc1	nt	-6.5	-4.3	nt	nt	96.1*
COc1ccc([C@H]2CC(=O)C=C(c3ccc(Cl)c(C(F)(F)F)c3)C2)cc1	7.8	nt	nt	nt	-2.8	nt
CCNC(=O)N1c2ccc(OCC)cc2C(C)=CC1(C)C	68.0*	2.8	-1.9	2.1	47.7*	-13.4
CSCC[C@H](NC(=O)C1CCC(CNC(=O)[C@@H]2CCCN2C(=O)OC(C)(C)C)CC1)C(=O)O (stereo partly drawn)	nt	-4.7	-6.1	1.1	nt	nt
CC(C)N=c1scc(-c2ccco2)n1/N=C/c1ccc(O)c(O)c1	1.6	-1.7	-1.7	nt	4.0	-2.8
O=C(CC(=O)NC1CCCCC1)N/N=C/c1ccccc1[N+](=O)[O-]	1.5	-2.3	-3.2	-0.5	2.3	nt
Cc1nnc2ccc(-c3cccc(NC(=O)c4ccc(Br)o4)c3)nn12	0.4	-2.9	10.2*	1.4	9.3	-8.0
COC(=O)c1ccc(Nc2cc(C)nc3nc(C)nn23)cc1	-3.3	1.6	7.2	-3.3	1.0	-20.7
COc1ccc(C2C(C(=O)c3cccs3)=C(O)C(=O)N2c2nncs2)cc1 (stereo not drawn)	113.5*	-2.4	5.2	-85.1*	139.4*	132.9*
Cc1ccc(S(=O)(=O)N2C(=S)SCC2(C)C)cc1	nt	5.4*	-1.3	-1.8	nt	-18.6
CCOC(=O)c1c(NC(=O)CN2C(=O)CN(C)C2=O)sc(C)c1C	-8.7	10.6*	3.0	4.7	6.0	-2.7
